Assay results as given in ChEMBL document CHEMBL1138484, “Synthesis and antiviral activity of 7-benzyl-4-hydroxy-1,5-naphthyridin-2(1H)-one HIV integrase inhibitors” (J Med Chem, 2009).

Legend:
[1] = Inhibition of HIV recombinant integrase strand transfer assay; parameters: species or system Human immunodeficiency virus
How it was run: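 Recombinant integrase (2 µM) preassembled with biotinylated donor DNA on streptavidin SPA beads (MOPS pH 7.2, MgCl₂, DTT, 5 min, 37 °C), then washed. Compound in DMSO (6.7% final) preincubated 60 min at 37 °C. [³H] target DNA added at 7 nM final, strand transfer run 25-45 min at 37 °C, EDTA quench, SPA readout. Mean ± standard error.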

MT4 [2] = test: Cytotoxicity against human MT4 cells up to =>7 uM after 5 days by MTS assay; type: cell-based; details: mt4, 120 h
How it was run: (§1)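 MT-4 cells in RPMI with 15% FBS, 10% T-cell growth factor and 10 µg/mL gentamicin, cultured 5 days at 37 °C, 5% CO₂. Compound-induced cytotoxicity (CCIC50) measured by MTS staining at OD 492 nm, in parallel with the HIV-1 IIIB antiviral MTS readout in the same cell line.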

[3] = Cytotoxicity against human MT4 cells after 5 days by MTS assay; type: cell-based; details: read-out: CCIC50; how it was run: as §1
[4] = system: Human immunodeficiency virus; test: Antiviral activity against pseudotype HIV after 2 days in presence 40 mg/mL human serum albumin; type: functional, organism-based; details: Human immunodeficiency virus 1, 48 h
How it was run: (§2)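 Pseudotyped HIV luciferase assay in 293T cells (2 × 10^4 per well), 2 days at 37 °C in DMEM + 10% FCS, luminescence read-out. Run with and without added serum protein, 40 mg/mL HSA. Line 5 is the ratio of the IC50 with HSA to the IC50 without.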

[5] = system: Human immunodeficiency virus; test: Antiviral activity against pseudotype HIV after 2 days in absence of human serum albumin; type: functional, organism-based; details: Human immunodeficiency virus 1, 48 h
How it was run: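 VSV-G-pseudotyped HIV vector carrying luciferase, harvested from transfected 293T cells. Target 293T cells (2 × 10^4 per well) mixed with vector at about 100K CPM and plated onto compounds in DMEM + 10% FCS. Incubated 2 days at 37 °C, 5% CO2. Luciferase read by Steady Glo luminescence. Values are means ± standard error (N > 1).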

[6] = system: Human immunodeficiency virus 1; test: Antiviral activity against HIV1 3B infected in human MT4 cells assessed as inhibition of virus-induced cytopathic effect after 5 days by MTS method; type: functional, organism-based; details: Human immunodeficiency virus 1, 3B, MT4, 120 h
How it was run: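 HIV-1 IIIB infection of MT-4 cells (HTLV-1 transformed) for 1 h at 37 °C, 5% CO2. Cells then added to compounds prediluted in RPMI with FBS and gentamicin; final assay medium had 15% FBS and 10% T-cell growth factor. Incubated 5 days at 37 °C. Virus-induced cytopathic effect read by MTS staining, OD 492 nm. Cytotoxicity measured in parallel.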

MT4 [7] = test: Cytotoxicity against human MT4 cells up to 8 to 10 uM after 5 days by MTS assay; type: cell-based; details: mt4, 120 h; how it was run: as §1
[8] = system: Human immunodeficiency virus 1; test: Antiviral activity against HIV1 3B infected in human MT4 cells assessed as inhibition of virus-induced cytopathic effect albumin after 5 days by MTS method in presence of 40 mg/mL human serum albumin; type: functional, organism-based; details: Human immunodeficiency virus 1, 3B, MT4, 120 h
How it was run: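 HIV-1 IIIB infection of MT-4 cells for 1 h at 37 °C, then cells added to prediluted compounds in RPMI with 15% FBS, 10% T-cell growth factor, 10 µg/mL gentamicin, plus 40 mg/mL HSA. 5 days at 37 °C, 5% CO₂. Cytopathic effect read by MTS staining at OD 492 nm. Mean ± standard error where N > 1.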

[9] = Therapeutic index, ratio of CCIC50 for human MT4 cells to IC50 for HIV1 3B; type: cell-based; how it was run: as §1
[10] = system: Human immunodeficiency virus; test: Ratio of IC50 for pseudotype HIV in presence of human serum albumin to IC50 for pseudotype HIV in absence of human serum albumin; type: functional; how it was run: as §2
Rattus norvegicus = test: Hepatic blood flow in CD rat at 1 mg/kg, iv; type: ADME, organism-based, Liver; parameters: dose 1 mg/kg, route intravenous; details: in vivo
[11] = Volume of distribution at steady state in CD rat at 1 mg/kg, iv; type: ADME, organism-based; parameters: dose 1 mg/kg, route intravenous; details: in vivo, read-out: Vdss
How it was run: (§3)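 Male CD rats, n = 2, given 1 mg/kg iv (1 mL/kg, fasted) in 10% DMSO/15% Solutol/75% 0.05 M […]. Blood drawn via implanted venous cannula at timed intervals over 24 h, EDTA plasma analysed by LC/MS/MS.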

[12] = system: Human immunodeficiency virus 1; test: Ratio of IC50 for HIV1 3B in presence of human serum albumin to IC50 for HIV1 3B in absence of human serum albumin; type: functional
How it was run: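 MT-4/HIV-1 IIIB MTS cytopathic-effect assay, 5 days at 37 °C, run in standard medium and again with 40 mg/mL HSA added. The ratio compares the IC50 with HSA to the IC50 without.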

[13] = Clearance in CD rat at 1 mg/kg, iv; type: ADME, organism-based; parameters: dose 1 mg/kg, route intravenous; details: in vivo; how it was run: as §3
[14] = Oral bioavailability in non fasted CD rat at 5 mg/kg; type: ADME, organism-based; details: in vivo
How it was run: (§4)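 Male CD rats, n = 2 per arm, dosed 5 mg/kg po (5 mL/kg) in 10% DMSO/15% Solutol/75% 0.05 M […]. Fasted arm had food removed the evening before and returned 4 h post-dose; other arm nonfasted. Cannula blood sampled over 24 h, EDTA plasma by LC/MS/MS. Bioavailability referenced to the 1 mg/kg iv arm.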

[15] = Oral bioavailability in fasted CD rat at 5 mg/kg; type: ADME, organism-based; details: in vivo; how it was run: as §4

| Compound | IC50 [1] | Activity (MT4 [2]) | CC50 at 120 h [3] | IC50 [4] | IC50 [5] | IC50 [6] | further results |
| --- | --- | --- | --- | --- | --- | --- | --- |
| CNC(=O)c1c(O)c2ncc(Cc3ccc(F)cc3)cc2n(C)c1=O | 4.1 nM | Non-toxic | 20000 nM | 57 nM | 1.4 nM | 11 nM | – |
| COCCNC(=O)c1c(O)c2ncc(Cc3ccc(F)cc3)cc2[nH]c1=O | 5 nM | – | > 8000 nM | 36 nM | 4.2 nM | 36 nM | Activity (MT4 [7]): Non-toxic |
| CCOC(=O)c1c(O)c2ncc(Cc3ccc(F)cc3)cc2n(CC(C)C)c1=O | 22 nM | – | – | – | 155 nM | – | – |
| CCNC(=O)c1c(O)c2ncc(Cc3ccc(F)cc3)cc2n(C)c1=O | 4 nM | Non-toxic | > 50000 nM | 661 nM | 1.6 nM | 3.5 nM | IC50 [8]: 4000 nM |
| CCOC(=O)c1c(O)c2ncc(Cc3ccc(F)cc3)cc2[nH]c1=O | 13 nM | – | – | – | 1200 nM | 1200 nM | – |
| CC(C)CNC(=O)c1c(O)c2ncc(Cc3ccc(F)cc3)cc2[nH]c1=O | 6 nM | Non-toxic | 7000 nM | 2500 nM | 4 nM | 68 nM | selectivity ratio [9]: > 100 |
| COCCNC(=O)c1c(O)c2ncc(Cc3ccccc3)cc2[nH]c1=O | 7 nM | – | > 10000 nM | 59 nM | 14 nM | 91 nM | Activity (MT4 [7]): Non-toxic |
| NC(=O)c1c(O)c2ncc(Cc3ccc(F)cc3)cc2[nH]c1=O | 45 nM | – | – | 656 nM | 66 nM | – | Ratio IC50 [10]: 10 |
| COC(=O)c1c(O)c2ncccc2[nH]c1=O | > 500000 nM | – | > 125000 nM | – | > 14000 nM | > 125000 nM | – |
| CCOC(=O)c1c(O)c2ncc(Cc3ccccc3)cc2[nH]c1=O | 3 nM | – | 103000 nM | – | 3700 nM | > 39500 nM | – |
| COCCNC(=O)c1c(O)c2ncc(Cc3ccc(F)cc3)cc2n(C)c1=O | 4 nM | – | > 20000 nM | 50 nM | 2 nM | 5 nM | QH (Rattus norvegicus): 20%; IC50 [8]: 48 nM; Vd [11]: 0.6 L/kg; Ratio IC50 [12]: <10; clearance [13]: 11.8 mL/min/kg; bioavailability [14]: 20%; bioavailability [15]: 25% |
| CNC(=O)c1c(O)c2ncc(Cc3ccc(F)cc3)cc2[nH]c1=O | 6 nM | Non-toxic | > 8000 nM | 119 nM | 3.4 nM | 30 nM | selectivity ratio [9]: > 100 |
| CCOC(=O)c1c(O)c2ncc(Cc3ccc(F)cc3)cc2n(C)c1=O | 6 nM | – | 6000 nM | 12000 nM | 77 nM | 1300 nM | – |
| COC(=O)c1c(O)c2ncc(Cc3ccccc3)cc2[nH]c1=O | 8 nM | – | > 125000 nM | – | 14000 nM | > 125000 nM | – |
| CCOC(=O)c1c(O)c2ncc(Cc3ccc(F)cc3)cc2n(CC2CC2)c1=O | 15 nM | – | – | – | 358 nM | – | – |
| O=C(NC1CC1)c1c(O)c2ncc(Cc3ccc(F)cc3)cc2[nH]c1=O | 10 nM | Non-toxic | > 8000 nM | > 14000 nM | 8 nM | 78 nM | selectivity ratio [9]: > 100 |
